According to ChEMBL document CHEMBL4041512, “Rational design of nitrofuran derivatives: Synthesis and valuation as inhibitors of Trypanosoma cruzi trypanothione reductase” (Eur J Med Chem, 2017):
The source made the active and inactive calls. The rule behind the calls is not given here.

Assays:
[1] = biological target: Trypanothione reductase (Trypanosoma cruzi, UniProt P28593); test: Uncompetitive inhibition of Trypanosoma cruzi trypanothione reductase using […] as substrate at pH 7.5 in presence of NADPH by photometric method
Trypanothione reductase, sequence (P28593 whole entry): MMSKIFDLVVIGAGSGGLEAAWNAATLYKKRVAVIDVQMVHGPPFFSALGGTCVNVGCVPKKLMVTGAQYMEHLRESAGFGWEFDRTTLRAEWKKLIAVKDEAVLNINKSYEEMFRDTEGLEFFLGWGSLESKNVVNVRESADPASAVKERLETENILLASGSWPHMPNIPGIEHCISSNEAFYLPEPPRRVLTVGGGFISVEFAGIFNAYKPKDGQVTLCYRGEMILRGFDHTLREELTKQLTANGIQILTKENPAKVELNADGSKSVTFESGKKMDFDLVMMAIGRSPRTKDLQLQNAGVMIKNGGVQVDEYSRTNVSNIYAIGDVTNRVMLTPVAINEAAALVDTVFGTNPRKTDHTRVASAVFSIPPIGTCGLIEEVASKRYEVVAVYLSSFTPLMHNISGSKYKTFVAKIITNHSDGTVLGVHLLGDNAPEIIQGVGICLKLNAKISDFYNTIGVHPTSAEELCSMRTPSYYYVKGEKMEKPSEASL
How it was run: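 Reactions started with NADPH; compound-free reactions serve as control. Initial rates were plotted against TS₂ concentration and Ki was taken as the mean of at least three independent data sets, within ±10%.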

[2] = tested on: Trypanosoma cruzi; test: Anti-parasitic activity against Trypanosoma cruzi Dm28c epimastigotes in logarithmic phase measured after 24 to 48 hrs by resazurin assay; type: functional
How it was run: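 Log-phase Dm28c epimastigotes at 1x10⁶ cells/ml in PBS plus 2% (w/v) glucose. Derivatives added at 0.1-100 µM final. Incubation 24-48 h, then viability read by resazurin. DMSO-only wells serve as negative control. Resazurin is also run with compound but no parasites. IC50 is the mean of at least three independent experiments, reproducible within ±10%.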

[3] = tested on: HeLa; test: Cytotoxicity against human HeLa cells measured after 24 hrs by crystal violet staining based assay; type: cell-based
How it was run: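 HeLa cells seeded at 2.5 x 10⁴ cells/well in DMEM with 2% FBS, 24 h at 37°C, 5% CO₂. Medium replaced with compound, eight serial dilutions in duplicate, 24 h at 37°C. Cells fixed and stained with 0.75% crystal violet in 40% methanol for 10 min. Dye dissolved in 20% acetic acid and read at 540 nm, triplicate means. Untreated cells are the negative control.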

[4] = Selectivity index, ratio of EC50 for cytotoxicity against human HeLa cells to IC50 for anti-parasitic activity against Trypanosoma cruzi Dm28c epimastigotes; type: toxicity, cell-based; conditions: read-out: Selectivity Index
How it was run: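 HeLa crystal violet EC50 (24 h) divided by epimastigote IC50 (resazurin, 48 h growth).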

[5] = tested on: Trypanosoma cruzi; test: Anti-parasitic activity against Trypanosoma cruzi Dm28c epimastigotes in logarithmic phase assessed as morphological changes at 30 uM measured after 48 hrs by resazurin assay; type: functional
[6] = biological target: Trypanothione reductase (Trypanosoma cruzi) (UniProt P28593); test: Inhibition of Trypanosoma cruzi trypanothione reductase at 100 uM using […] as substrate at pH 7.5 in presence of NADPH by photometric method; conditions: TDE = time-dependent effect
Trypanothione reductase (Trypanosoma cruzi), sequence (P28593 whole entry, looked up): as the sequence (P28593 whole entry) above

[7] = tested on: Trypanosoma cruzi; test: Potency index, ratio of nifurtimox IC50 to test compound IC50 for Trypanosoma cruzi Dm28c epimastigotes in logarithmic phase; type: functional

SMILES	Ki [1] [µM]	IC50 [2] [µM]	inhibition [6]	EC50 [3] [µM]	selectivity ratio [4]	Activity [5]	Ratio IC50 [7]
O=C(c1ccc([N+](=O)[O-])o1)N1CCCCC1	282	103	–	–	–	–	–
CC(C)(C)NC(=O)c1ccc([N+](=O)[O-])o1	313	35	–	–	–	–	–
O=C(O)c1ccc([N+](=O)[O-])o1	–	–	Tde	–	–	inactive	–
CCN(CC)CCCNC(=O)c1ccc([N+](=O)[O-])o1	128	25	–	100	4	–	–
CCCN(CCC)C(=O)c1ccc([N+](=O)[O-])o1	183	19.6	–	–	–	–	–
CN(C)CCNC(=O)c1ccc([N+](=O)[O-])o1	136	36	–	–	–	–	–
O=C(NCc1ccccc1)c1ccc([N+](=O)[O-])o1	61	15	Tde	123	8.2	–	–

The remaining compounds from weak to strong by Ki [1], led by results:

Ki [1] [µM]	IC50 [2] [µM]	inhibition [6]	SMILES	EC50 [3] [µM]	selectivity ratio [4]	Activity [5]	Ratio IC50 [7]
1180	23	–	CCC(C)NC(=O)c1ccc([N+](=O)[O-])o1 (configuration not stated)	165	7.2	–	–
414	18	–	CC(C)NC(=O)c1ccc([N+](=O)[O-])o1	211	11.7	–	–
336	17	–	CCCNC(=O)c1ccc([N+](=O)[O-])o1	150	8.8	–	–
315	26	–	CCCCNC(=O)c1ccc([N+](=O)[O-])o1	152	5.8	–	–
245	4	–	CC1CS(=O)(=O)CCN1/N=C/c1ccc([N+](=O)[O-])o1 (configuration not stated) [NIFURTIMOX]	272	68	–	–
187	64	–	O=C(c1ccc([N+](=O)[O-])o1)N1CCCC1	–	–	–	–
118	19	Tde	CN(C)CCCNC(=O)c1ccc([N+](=O)[O-])o1	74	3.9	–	–
68	1.1	Tde	O=C(c1ccc([N+](=O)[O-])o1)N(Cc1ccccc1)Cc1ccccc1	78	70.1	–	4
